Here are results for eight molecules from ChEMBL document CHEMBL1124532, “Angiotensin converting enzyme inhibitors: spirapril and related compounds” (J Med Chem, 1989).

The IC50 is the concentration at which inhibition is half-maximal.

Assay [1] addresses T1, Angiotensin-converting enzyme (Homo sapiens, UniProt P12821). The experiment in a line: (§1) Compound tested in vitro for inhibition of Angiotensin I converting enzyme.
Assay [2] concerns the target T2, Angiotensin-converting enzyme (Rattus norvegicus) (UniProt P47820).
T2 sequence (whole entry): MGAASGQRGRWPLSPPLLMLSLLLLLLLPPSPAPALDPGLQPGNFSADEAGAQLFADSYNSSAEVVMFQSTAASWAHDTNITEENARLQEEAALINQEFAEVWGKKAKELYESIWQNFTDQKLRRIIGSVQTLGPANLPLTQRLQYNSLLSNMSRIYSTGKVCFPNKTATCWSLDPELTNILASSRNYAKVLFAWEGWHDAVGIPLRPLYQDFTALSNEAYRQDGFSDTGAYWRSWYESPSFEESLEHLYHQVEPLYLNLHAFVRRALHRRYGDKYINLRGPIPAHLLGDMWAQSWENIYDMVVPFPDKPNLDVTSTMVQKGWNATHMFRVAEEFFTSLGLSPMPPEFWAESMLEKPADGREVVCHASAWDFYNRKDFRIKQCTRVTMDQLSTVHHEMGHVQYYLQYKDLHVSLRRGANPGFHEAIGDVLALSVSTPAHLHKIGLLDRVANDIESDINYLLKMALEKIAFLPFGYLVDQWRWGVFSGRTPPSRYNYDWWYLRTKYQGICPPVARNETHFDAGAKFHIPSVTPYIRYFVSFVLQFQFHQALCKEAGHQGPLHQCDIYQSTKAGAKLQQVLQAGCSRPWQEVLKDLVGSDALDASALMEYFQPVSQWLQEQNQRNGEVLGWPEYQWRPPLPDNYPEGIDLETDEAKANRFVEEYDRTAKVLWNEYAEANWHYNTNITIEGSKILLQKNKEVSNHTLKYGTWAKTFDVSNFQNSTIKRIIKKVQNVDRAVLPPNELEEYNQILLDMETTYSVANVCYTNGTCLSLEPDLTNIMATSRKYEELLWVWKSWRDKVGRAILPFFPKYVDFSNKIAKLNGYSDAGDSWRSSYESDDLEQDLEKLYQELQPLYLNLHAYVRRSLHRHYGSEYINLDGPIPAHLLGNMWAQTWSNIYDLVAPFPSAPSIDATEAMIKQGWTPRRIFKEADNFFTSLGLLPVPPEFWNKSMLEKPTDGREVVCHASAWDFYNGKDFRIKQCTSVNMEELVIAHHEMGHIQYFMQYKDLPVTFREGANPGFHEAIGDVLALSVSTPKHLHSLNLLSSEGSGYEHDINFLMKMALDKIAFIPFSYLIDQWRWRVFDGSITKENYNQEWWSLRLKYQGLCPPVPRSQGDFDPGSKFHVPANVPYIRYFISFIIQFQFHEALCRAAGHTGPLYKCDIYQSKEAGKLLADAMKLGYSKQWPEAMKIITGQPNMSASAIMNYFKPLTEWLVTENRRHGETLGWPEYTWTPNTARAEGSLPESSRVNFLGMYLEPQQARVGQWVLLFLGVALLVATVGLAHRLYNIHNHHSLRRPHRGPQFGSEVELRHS
Briefly: Compound tested in vivo for inhibition of Angiotensin I converting enzyme in rat. Type of assay: organism-based. The essentials:
(§2)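 Male Sprague-Dawley rats (280–365 g) anesthetized with inactin (100 mg/kg ip) or dial urethane, with carotid blood pressure recorded. AI 1 µg/kg iv was given before and 5 min after each cumulative iv drug dose (3, 10, 30 µg/kg; EtOH/saline, ≤12% EtOH). Percent of control pressor response was regressed on log dose to give ID50 per animal, then averaged.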

A short description of assay [3]: Compound tested in vitro for inhibition of Angiotensin I converting enzyme in rat. The gist of the method:
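Cushman–Cheung method using crude ACE enzyme preparations, with batches varying over the study period. IC50 was determined, and a reference ACE inhibitor was assayed concurrently in each run.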

For assay [4], the target named is T2, Angiotensin-converting enzyme (Rattus norvegicus). The experiment in a line: Compound tested in vivo for inhibition of angiotensin converting enzyme in rat. The assay is classed as organism-based. The essentials:
as §2

Assay [5] deals with T3, Angiotensin-converting enzyme (Rattus norvegicus, UniProt P47820).
T3 sequence (P47820 whole entry): T2 sequence (whole entry)
Described as §1. The gist of the method: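 In vitro ACE inhibition by the Cushman–Cheung procedure using crude enzyme preparations whose batches varied over time. IC50 determined with a reference inhibitor run concurrently.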

The species entered for the next assay is Canis familiaris. Briefly: Compound was tested for its efficacy in dog. The assay is classed as functional, Canis lupus familiaris.
The target of assay [6] is T1, Angiotensin-converting enzyme. Briefly: Compound was tested for inhibitory activity against angiotensin converting enzyme when administered intravenously to anesthetized dogs. Conditions: Canis lupus familiaris; target entry is the homologue from another species.

T1 sequence (P12821 whole entry): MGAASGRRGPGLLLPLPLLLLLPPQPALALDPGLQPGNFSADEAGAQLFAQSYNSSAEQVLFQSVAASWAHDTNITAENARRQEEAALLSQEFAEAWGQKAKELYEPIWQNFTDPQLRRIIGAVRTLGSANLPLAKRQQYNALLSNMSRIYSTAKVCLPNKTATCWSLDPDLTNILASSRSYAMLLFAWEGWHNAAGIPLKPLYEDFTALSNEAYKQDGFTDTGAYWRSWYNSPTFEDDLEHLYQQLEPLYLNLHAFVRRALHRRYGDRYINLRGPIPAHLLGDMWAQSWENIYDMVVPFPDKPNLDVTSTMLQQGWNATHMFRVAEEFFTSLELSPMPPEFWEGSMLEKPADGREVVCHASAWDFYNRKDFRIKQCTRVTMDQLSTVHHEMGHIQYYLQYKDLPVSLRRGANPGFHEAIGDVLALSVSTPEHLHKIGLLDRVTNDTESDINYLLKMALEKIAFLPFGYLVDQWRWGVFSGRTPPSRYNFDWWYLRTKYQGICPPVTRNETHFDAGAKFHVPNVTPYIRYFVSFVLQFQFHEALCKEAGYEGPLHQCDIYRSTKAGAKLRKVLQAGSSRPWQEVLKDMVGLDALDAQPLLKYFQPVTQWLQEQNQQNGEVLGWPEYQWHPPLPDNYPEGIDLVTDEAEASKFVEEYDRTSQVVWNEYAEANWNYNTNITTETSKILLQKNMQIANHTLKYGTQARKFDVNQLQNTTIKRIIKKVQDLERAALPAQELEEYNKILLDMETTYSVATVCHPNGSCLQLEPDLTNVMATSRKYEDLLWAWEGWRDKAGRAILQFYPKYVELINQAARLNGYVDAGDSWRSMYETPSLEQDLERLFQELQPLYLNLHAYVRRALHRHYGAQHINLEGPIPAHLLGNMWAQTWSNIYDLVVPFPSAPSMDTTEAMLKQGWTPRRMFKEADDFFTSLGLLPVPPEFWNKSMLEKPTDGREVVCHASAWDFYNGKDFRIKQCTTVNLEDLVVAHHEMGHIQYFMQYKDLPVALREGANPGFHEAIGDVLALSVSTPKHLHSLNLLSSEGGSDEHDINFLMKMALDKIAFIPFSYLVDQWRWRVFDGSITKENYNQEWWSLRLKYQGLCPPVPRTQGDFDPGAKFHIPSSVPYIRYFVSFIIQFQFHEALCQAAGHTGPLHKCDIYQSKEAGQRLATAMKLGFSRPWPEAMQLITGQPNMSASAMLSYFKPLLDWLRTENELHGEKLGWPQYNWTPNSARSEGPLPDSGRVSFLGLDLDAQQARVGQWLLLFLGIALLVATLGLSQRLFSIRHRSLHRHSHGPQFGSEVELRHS

In the case of `CCOC(=O)[C@H](CCc1ccccc1)N[C@@H](CCCCN)C(=O)N1CC2(C[C@H]1C(=O)O)SCCS2`, in assay [1], it took 200 nM to reach half-maximal inhibition (IC50). This molecule also displayed an ID50 in assay [2] of 0.01 mg/kg. In assay [1], `NCCCC[C@H](N[C@@H](CCc1ccccc1)C(=O)O)C(=O)N1CC2(C[C@H]1C(=O)O)SCCS2` returned an IC50 of 0.5 nM. In assay [2], the ID50 was determined as 0.01 mg/kg. As for `NCCCC[C@H](N[C@@H](CCc1ccccc1)C(=O)O)C(=O)N1CCC[C@H]1C(=O)O` [LISINOPRIL ANHYDROUS], in assay [3], the IC50 amounted to 1.2 nM. For the molecule `CCOC(=O)[C@H](CCc1ccccc1)NCC(=O)N1CC2(C[C@H]1C(=O)O)SCCS2`, the ID50 in assay [2] was 0.221 mg/kg. Still for that read-out and setting: the value for `C[C@H](N[C@@H](CCc1ccccc1)C(=O)O)C(=O)N1CCC[C@H]1C(=O)O` was 0.015 mg/kg. Regarding `CCOC(=O)[C@H](CCc1ccccc1)N[C@@H](C)C(=O)N1CCC[C@H]1C(=O)O`, the ID50 in assay [4] amounted to 0.057 mg/kg. As to `CCOC(=O)C(CCc1ccccc1)N[C@@H](C)C(=O)N1CC2(C[C@H]1C(=O)O)SCCS2` (stereo partly drawn), 92 nM corresponded to half-maximal inhibition in assay [3] (IC50). The molecule `CCOC(=O)[C@H](CCc1ccccc1)N[C@@H](C)C(=O)N1CC2(C[C@H]1C(=O)O)SCCS2` showed an IC50 in assay [5] of 67 nM. The figures for the ID50 in assay [4] and in assay [6] were 0.016 mg/kg and 0.3 mg/kg, respectively. This molecule returned an Efficacy in the assay filed under Canis familiaris of 0.3 mg/kg.
